TRPC4 PAM – allosteric potentiators of mouse TRPC4 channel | HEK293 TRPC4beta/mu-opioid, DAMGO EC20, Fluo-4 Ca2+ flux; active compounds read high | AID 2227 | 310,000 compounds, 0.42% hits | B-score at 10 µM | Q9QUQ5;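 active = B-score of calcium response area above 5 SD of library B-scores, with initial fluorescence ratio within 5 SD of library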;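 also: B-score of integrated fluorescence ratio over time as area under calcium response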
TRPC4 act – opens the mouse TRPC4 cation channel | Q9QUQ5 | HEK293 TRPC4beta/mu-opioid, Fluo4 calcium fluorescence; active compounds read high | B-score at 10 µM | 310,000 compounds, 0.49% hits | AID 2237;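 active = B-score above 5 SD of library B-scores, and initial fluorescence ratio not above library mean plus 5 SD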;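 also: positive B-score marks a calcium rise read as TRPC4 activation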
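Technique: kinetic Fluo4 calcium fluorescence; Test system: TRPC4beta and mu-opioid receptor HEK293 stable cells; Measure: B-scored integrated calcium fluorescence ratio; Benchmarks: low control buffer alone, high control maximal DAMGO; Schedule: 45 min room-temperature Fluo4 loading, 110 s read.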
TRPC6 activator – mouse TRPC6 channel activation. Q61143. HEK293-TRPC6 membrane potential dye fluorescence; active compounds read high. B-score at 10 µM. 310,000 compounds, 0.13% hits. AID 2550;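 active = B-score of the integrated fluorescence ratio above library mean plus 3 SD, and starting fluorescence ratio within library mean plus 5 SD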;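 also: higher score means more depolarization so channel activation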
TRPC4 block – inhibitors of mouse TRPC4 channel. Q9QUQ5. HEK293 TRPC4beta/mu-opioid, DAMGO-evoked Fluo4 calcium flux; active compounds read low. B-score at 10 µM. 300,000 compounds, 0.39% hits. AID 2247;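 active = B-score over 3 SD under the library average, no early fluorescence shift, positive overall ratio signal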
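material = TRPC4beta/mu-opioid receptor HEK293 cell line | probe or stimulus = sequential submaximal and maximal DAMGO stimulation | compound dosing = one concentration per compound | measured by = Fluo4 Ca2+ flux fluorescence | evaluation = integrated fluorescence ratio relative to baseline, converted to per-well B score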
TRPC6 inhibitor – mouse TRPC6 channel inhibition. HEK293-TRPC6, membrane potential dye, ACh-evoked depolarization; active compounds read low. Q61143. B-score at 10 µM. AID 2553. 310,000 compounds, 1.1% hits;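 active = B-score under library mean minus 3 SD, initial fluorescence not abnormally high, positive integrated signal ratio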;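 also: B-score derived from integrated fluorescence ratio over the kinetic read; more negative B-score means stronger inhibition of depolarization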
The depositor's hits bear a star. Rows were chosen to be rich in hits. Some 2.3% of all compounds tested hit in one or more screens of this group.

`COc1ccccc1CN=C1Nc2ccccc2CS1` gave TRPC4 PAM inactive, TRPC4 act 71*, TRPC6 activator inactive, TRPC4 block inactive and TRPC6 inhibitor inactive.
Screening O=C(Cc1ccc(Br)cc1)NCc1ccccc1 returned TRPC4 PAM inactive, TRPC4 act inactive, TRPC6 activator inactive, TRPC4 block inactive and TRPC6 inhibitor inactive.
For O=C(NNC(=S)NC(=O)c1ccccc1[N+](=O)[O-])c1ccccc1Cl the results were TRPC4 PAM inactive, TRPC4 act inactive, TRPC6 activator inactive, TRPC4 block inactive and TRPC6 inhibitor inactive.
`C/C(=N\NC(=O)COc1ccc(C)cc1C(C)C)c1ccc(-n2ccnc2)cc1` gave TRPC4 PAM 28*, TRPC4 act inactive, TRPC6 activator inactive, TRPC4 block inactive and TRPC6 inhibitor inactive.
Screening CN(C)CCNC(=O)c1onc(CSc2nc3ccccc3[nH]2)c1C(=O)NCCN(C)C returned TRPC4 PAM inactive, TRPC4 act inactive, TRPC6 activator inactive, TRPC4 block inactive and TRPC6 inhibitor inactive.
For CCCN(CCC)C(=O)C1CC(=O)OC12CCCCC2 (stereo not drawn) the results were TRPC4 PAM inactive, TRPC4 act inactive, TRPC6 activator inactive, TRPC4 block inactive and TRPC6 inhibitor inactive.
Screening Cc1cc(C)c(C(=O)c2ccc(C(=O)N3CCCCC3)cc2)c(C)c1 returned TRPC4 PAM 16*, TRPC4 act inactive, TRPC6 activator inactive, TRPC4 block inactive and TRPC6 inhibitor inactive.
Screening O=C(NCCCN1CCN(c2ccccc2)CC1)Nc1ccccc1C(F)(F)F returned TRPC4 PAM inactive, TRPC4 act inactive, TRPC6 activator inactive, TRPC4 block -6* and TRPC6 inhibitor inactive.
For COc1ccc(C(=O)C2CCCN(C3Cc4ccccc4C3)C2)cc1OC (stereo not drawn) the results were TRPC4 PAM inactive, TRPC4 act 87*, TRPC6 activator inactive, TRPC4 block inactive and TRPC6 inhibitor inactive.
Screening COc1ccc(CCNC(=O)C2CCN(C(=O)c3ccc(F)cc3)CC2)cc1 returned TRPC4 PAM inactive, TRPC4 act inactive, TRPC6 activator inactive, TRPC4 block inactive and TRPC6 inhibitor inactive.
`CC1CCCN(CCCNC(=O)c2ccc3c(c2)N(Cc2ccccc2F)C(=O)c2ccccc2S3(=O)=O)C1` (stereo not drawn) gave TRPC4 PAM inactive, TRPC4 act 114*, TRPC6 activator inactive, TRPC4 block inactive and TRPC6 inhibitor inactive.
O=C(COC(=O)c1nc(Cl)ccc1Cl)c1ccccc1Cl was read as TRPC4 PAM 137*, TRPC4 act inactive, TRPC6 activator inactive, TRPC4 block inactive and TRPC6 inhibitor inactive.
For CN(C)CCCOC(=O)c1sc2ccccc2c1Cl the results were TRPC4 PAM inactive, TRPC4 act inactive, TRPC6 activator inactive, TRPC4 block inactive and TRPC6 inhibitor inactive.
For CCOc1ccc(Oc2ccccc2NC(=O)CN2C(=O)NC3(CCCC3)C2=O)cc1 the results were TRPC4 PAM inactive, TRPC4 act inactive, TRPC6 activator inactive, TRPC4 block inactive and TRPC6 inhibitor inactive.
C/[N+]([O-])=C\c1cccc(OCCN2CCN(c3ncc(C(F)(F)F)cc3Cl)CC2)c1 was read as TRPC4 PAM 12*, TRPC4 act inactive, TRPC6 activator inactive, TRPC4 block inactive and TRPC6 inhibitor inactive.
Screening O=C(CN1CCCCC1)N1c2ccccc2Oc2ccccc21 returned TRPC4 PAM inactive, TRPC4 act inactive, TRPC6 activator inactive, TRPC4 block -5* and TRPC6 inhibitor inactive.
CCOC(=O)C1(CC2CCCCO2)CCN(Cc2cc3ccccc3[nH]2)CC1 (stereo not drawn) was read as TRPC4 PAM inactive, TRPC4 act 273*, TRPC6 activator inactive, TRPC4 block inactive and TRPC6 inhibitor inactive.
`CC(/C=C/c1ccccc1F)=N\NC(=O)c1cccc(F)c1` gave TRPC4 PAM inactive, TRPC4 act inactive, TRPC6 activator inactive, TRPC4 block inactive and TRPC6 inhibitor inactive.
For O=C(NNS(=O)(=O)c1ccc(F)cc1)C1CCN(S(=O)(=O)c2ccccc2)CC1 the results were TRPC4 PAM inactive, TRPC4 act inactive, TRPC6 activator inactive, TRPC4 block inactive and TRPC6 inhibitor inactive.
